# Activity calls are given as the source filed them.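 The calls were made as follows, unless noted: active = viability at or below 30% in both replicate assays; inconclusive = viability at or below 30% in just one of the two assays; inactive = the rest.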
# Key:
# [1] = Her2 expression decrease, cell viability multiplex – SKBR3 breast tumor cells, AlphaScreen, ATP viability, primary screen (AID 461;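 active = Her2 level under about 52% in both replicate screens, with viability over 70% of control, limit read from the data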;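 as to Her2 level: lower value means less Her2 protein in the cells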;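 as to viability: percent of carrier control wells set as 100% viability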); settings: SKBR3 Her2 protein level, 18-24 h, measured here: SKBR3 viability, ATP luminescence, at 10 µM
# [2] = biological target: Receptor tyrosine-protein kinase erbB-2 (Homo sapiens) (UniProt P04626); experiment: as above; settings: 18-24 h, at 10 µM, stronger effect = lower value
# [3] = reduced viability of SK-BR-3 breast cancer cells – cell-based, 24 h, human, pilot screen (AID 572;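 active = viability at or below 10% of carrier control in both of two separate runs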;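 also: compound exposure lasted between 18 and 24 h rather than exactly 24 h; 100% = carrier-treated control wells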); settings: SK-BR-3 viability, CellTiter-Glo luminescence, at 10 µM, stronger effect = lower value
# [4] = HUVEC growth inhibition – cell-based, human, primary screen (AID 575); settings: HUVEC proliferation, CellTiter-Glo luminescence, 72 h; at 10 µM; stronger effect = lower value;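 also: 100% = median of untreated cell wells with 0.1% DMSO on each plate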
# Procedure, shortened: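 Assay system: primary human umbilical vein endothelial cells / Buffer or medium: endothelial basal medium with 2% FBS plus growth supplements / Compound dosing: one dose, 10 µM final, 0.1% DMSO / Timing: 72 h treatment at 37 °C / Signal: CTG luminescence / Benchmarks: 32 DMSO-only cell-control wells (high), 32 MePR drug-control wells (low) per plate / Plate: collagen-coated 384-well format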
# [5] = H69AR cell proliferation blockers – human, duplicate replicates, primary screen (AID 580;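 active = viability at or under a set limit in both replicates, limit being median viability minus 3 SD, cut at about 48% in these data, passing the limit was not always enough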;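 also: 100% = mean luminescence of untreated wells and 0% = no signal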); settings: H69AR lung tumor cells viability, ATP luminescence, 72 h; at 10 µM; stronger effect = lower value
# [6] = MRP1 drug-resistance reversers in H69AR cells – cell-based, doxorubicin co-treatment, pilot screen (AID 601;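 active = viability loss from added drug above about 55%, and viability with drug at most 40%, in both replicates, limit read from the data, passing the limit was not always enough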); settings: CellTiter-Glo, 72 h, at 10 µM; for differential viability (reversal): stronger effect = higher value
# [7] = yeast transport mutant growth inhibition pilot in 384-well plates, post-Golgi transport modulator project (AID 636; in the data active = inhibition above about 31%); settings: absorbance 615 nm, about 18 h, stronger effect = higher value
# [8] = growth suppression of yeast trafficking mutant, preliminary HTS, modulators of trafficking downstream of Golgi apparatus project, 1536-format plate, OD 615 nm (AID 637; in the data active = inhibition above about 30%); settings: yeast transport mutant growth, absorbance 615 nm, 18 h; stronger effect = higher value
# [9] = H69AR cells + 2 uM doxorubicin, measured here: viability with 2 uM doxorubicin, stronger effect = lower value
# [10] = H69AR cells, compound alone cytotoxicity
# Chain of Receptor tyrosine-protein kinase erbB-2 (Homo sapiens) (P04626 whole entry, looked up): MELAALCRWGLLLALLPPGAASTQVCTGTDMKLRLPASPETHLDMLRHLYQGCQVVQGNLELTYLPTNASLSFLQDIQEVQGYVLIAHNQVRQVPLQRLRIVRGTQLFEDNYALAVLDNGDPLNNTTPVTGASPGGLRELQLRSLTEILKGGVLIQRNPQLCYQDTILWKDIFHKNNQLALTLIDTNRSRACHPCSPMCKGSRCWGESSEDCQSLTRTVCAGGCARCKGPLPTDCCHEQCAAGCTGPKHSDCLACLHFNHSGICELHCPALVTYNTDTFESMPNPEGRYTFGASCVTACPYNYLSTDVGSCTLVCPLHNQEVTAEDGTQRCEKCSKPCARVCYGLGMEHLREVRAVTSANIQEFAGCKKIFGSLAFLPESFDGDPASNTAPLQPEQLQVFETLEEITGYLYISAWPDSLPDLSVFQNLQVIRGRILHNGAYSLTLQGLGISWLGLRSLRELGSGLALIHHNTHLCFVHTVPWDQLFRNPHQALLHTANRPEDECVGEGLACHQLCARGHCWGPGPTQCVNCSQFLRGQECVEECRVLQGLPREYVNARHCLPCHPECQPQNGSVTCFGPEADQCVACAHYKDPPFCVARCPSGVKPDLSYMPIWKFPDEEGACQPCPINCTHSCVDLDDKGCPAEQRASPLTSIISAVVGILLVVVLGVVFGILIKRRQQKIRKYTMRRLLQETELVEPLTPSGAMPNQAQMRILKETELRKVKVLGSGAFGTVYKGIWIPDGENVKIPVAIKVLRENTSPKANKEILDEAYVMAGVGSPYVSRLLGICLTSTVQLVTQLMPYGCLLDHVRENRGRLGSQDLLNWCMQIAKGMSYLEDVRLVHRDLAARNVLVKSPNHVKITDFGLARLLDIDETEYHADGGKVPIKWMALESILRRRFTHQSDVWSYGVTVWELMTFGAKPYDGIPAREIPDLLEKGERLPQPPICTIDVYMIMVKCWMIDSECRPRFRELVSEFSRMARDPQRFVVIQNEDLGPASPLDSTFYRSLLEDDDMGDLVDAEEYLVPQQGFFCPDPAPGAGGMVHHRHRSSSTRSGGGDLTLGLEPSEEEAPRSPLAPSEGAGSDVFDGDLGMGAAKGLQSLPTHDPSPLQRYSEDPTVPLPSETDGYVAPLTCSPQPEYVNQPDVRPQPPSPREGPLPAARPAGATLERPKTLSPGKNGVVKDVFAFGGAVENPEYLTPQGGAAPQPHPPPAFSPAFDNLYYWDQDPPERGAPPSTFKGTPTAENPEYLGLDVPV
SMILES,viability [1],Her2 level [2],viability [3],viability [4],viability [5],differential viability (reversal) ([6]; H69AR cells + 2 uM doxorubicin),"viability [6, 9]","viability [6, 10]",inhibition [7],inhibition [8]
O=C(Cn1cccc1)N1CCN(C(c2ccccc2)c2ccccc2)CC1,102%,87% (inactive),102% (inactive),108% (inactive),91.4% (inactive),-4.55% (inactive),95.9%,91.4%,-6.76% (inactive),4.33% (inactive)
CC(=O)Nc1c2c(nn1-c1ccc(C)cc1C)CSC2,109%,113% (inactive),109% (inactive),101% (inactive),90.7% (inactive),-2.51% (inactive),93.2%,90.7%,-1.17% (inactive),-2.54% (inactive)
CC(=O)Nc1nc(-c2ccc(Cl)cc2)nc(C)c1C(C)=O,96.5%,89.5% (inactive),96.5% (inactive),89% (inactive),104% (inactive),9.83% (inactive),94.6%,104%,-3.65% (inactive),-2.83% (inactive)
CS(=O)(=O)N(Cc1nc2sc3c(c2c(=O)[nH]1)CCCC3)C1CCCCC1,91%,112% (inactive),91% (inactive),77.9% (inactive),84% (inactive),1.24% (inactive),82.7%,84%,-4.8% (inactive),-0.49% (inactive)
COCCn1c(SCC(=O)Nc2nnc(C)s2)nnc1-c1c[nH]c2ccccc12,104%,84% (inactive),104% (inactive),111% (inactive),103% (inactive),14.8% (inactive),88.6%,103%,-1.71% (inactive),-6% (inactive)
O=C(C1CCCN(S(=O)(=O)c2cnc[nH]2)C1)N1CC(=O)N(CCc2ccccc2)C(=O)C1 (stereo not given),93.5%,92% (inactive),93.5% (inactive),105% (inactive),95% (inactive),-4.7% (inactive),99.7%,95%,-0.8% (inactive),21.6% (inactive)
Fc1ccccc1-c1nc(-c2ccccc2)no1,85.5%,69% (inactive),85.5% (inactive),81.4% (inactive),111% (inactive),19.6% (inactive),90.9%,111%,1.05% (inactive),-3.87% (inactive)
Cc1nc2ccccc2c(=O)n1CC(=O)N1CCOCC1,120%,90.5% (inactive),120% (inactive),107% (inactive),90.4% (inactive),-9.46% (inactive),99.8%,90.4%,0.67% (inactive),-4.35% (inactive)
COC(=O)c1cc2oc(C)cc2n1CC(=O)Nc1ccc(C)c(C)c1,85.5%,83% (inactive),85.5% (inactive),59.5% (inactive),83.8% (inactive),-3.33% (inactive),87.1%,83.8%,0.51% (inactive),-7% (inactive)
COc1ccc(Cl)cc1NC(=O)c1oc(C)nc1C,91%,71.5% (inactive),91% (inactive),91% (inactive),90.1% (inactive),-2.13% (inactive),92.3%,90.1%,-5.95% (inactive),6.5% (inactive)
CCc1nc(C)c(C#N)c2cc(OC)c(OC)cc12,103%,90% (inactive),103% (inactive),77.8% (inactive),82.4% (inactive),8.46% (inactive),74%,82.4%,-0.91% (inactive),3.93% (inactive)
Cn1cc(CN2CCc3ccccc3C2)c2ccccc21,80.5%,82% (inactive),80.5% (inactive),90.4% (inactive),75.6% (inactive),-8.43% (inactive),84.1%,75.6%,-5.58% (inactive),3.93% (inactive)
CCN(CC)C(=O)CN(c1cc(Cl)ccc1OC)S(C)(=O)=O,95.5%,89.5% (inactive),95.5% (inactive),95.2% (inactive),102% (inactive),9.04% (inactive),93.3%,102%,-1.18% (inactive),-3.71% (inactive)
CCCCNC(=O)c1c(C)cc(=O)oc1C,102%,90.5% (inactive),102% (inactive),98.6% (inactive),107% (inactive),14.8% (inactive),92%,107%,-4.53% (inactive),-1.45% (inactive)
CCOC(OCC)P(=O)(C(C)C)C(C)C,87%,87% (inactive),87% (inactive),103% (inactive),91.8% (inactive),3.12% (inactive),88.6%,91.8%,-1.17% (inactive),-5.08% (inactive)
Cn1c(=O)c2c3c(sc2n2c(SCc4ccccc4)nnc12)CCCC3,77%,91.5% (inactive),77% (inactive),88.8% (inactive),87.5% (inactive),9.04% (inactive),78.4%,87.5%,-2.93% (inactive),-1.75% (inactive)
O=C(CN1C(=O)CSC1=O)N1CCc2ccccc2C1,100%,98% (inactive),100% (inactive),73.4% (inactive),89.6% (inactive),0.255% (inactive),89.3%,89.6%,-2.34% (inactive),-3.5% (inactive)
O=c1cnnc(NCc2ccccc2)[nH]1,88.5%,108% (inactive),88.5% (inactive),106% (inactive),103% (inactive),11.8% (inactive),91.5%,103%,-5.79% (inactive),-5.33% (inactive)
CCCC(C)c1nnc(NC(=O)C2CCCO2)s1 (stereo not given),126%,91% (inactive),126% (inactive),95.8% (inactive),93.9% (inactive),0.895% (inactive),93%,93.9%,-7.33% (inactive),-3.06% (inactive)
COCCn1nnnc1C(c1ccc(OC)cc1)N1CCN(c2ccccc2F)CC1 (stereo not given),100%,101% (inactive),100% (inactive),107% (inactive),89.7% (inactive),9.91% (inactive),79.8%,89.7%,-2.6% (inactive),-2.06% (inactive)
C/C(=N\O)C(C)/[N+]([O-])=C/c1nc(C)c(C)n1O (stereo not given),95.5%,109% (inactive),95.5% (inactive),97% (inactive),92.8% (inactive),-8.95% (inactive),102%,92.8%,-0.27% (inactive),0.48% (inactive)
CCCN(C(=O)CSc1nnc(-c2ccoc2C)n1N)C1CCS(=O)(=O)C1 (stereo not given),86.5%,88.5% (inactive),86.5% (inactive),79.7% (inactive),94.8% (inactive),7.94% (inactive),86.9%,94.8%,-2.6% (inactive),2.13% (inactive)
O=C(Nc1cccnc1)c1noc2c1CCCCC2,110%,90% (inactive),110% (inactive),105% (inactive),87.3% (inactive),-2.86% (inactive),90.2%,87.3%,-0.66% (inactive),9.5% (inactive)
CCOC(=O)c1cccc(NC(=O)CSc2nnc(-c3ccoc3C)n2CCOC)c1,102%,92% (inactive),102% (inactive),91.6% (inactive),89.7% (inactive),-2.74% (inactive),92.4%,89.7%,-1.45% (inactive),0.81% (inactive)
Cc1nn(C)cc1NC(=O)CCSc1nc(-c2ccco2)cc(C(F)(F)F)n1,90.5%,104% (inactive),90.5% (inactive),102% (inactive),87.3% (inactive),5.31% (inactive),81.9%,87.3%,-4.4% (inactive),23.9% (inactive)
Nc1ccc(-n2c(N)c(C(=O)NCc3ccc4c(c3)OCO4)c3nc4ccccc4nc32)cc1,72.5%,66.5% (inactive),72.5% (inactive),64.6% (inactive),55.5% (inactive),-17.4% (inactive),72.9%,55.5%,-1.73% (inactive),6.61% (inactive)
Cc1cc(C)nc(N2CCC(C(=O)NCc3cccc(C(F)(F)F)c3)CC2)n1,104%,100% (inactive),104% (inactive),76.6% (inactive),91.1% (inactive),4.94% (inactive),86.2%,91.1%,-6.08% (inactive),-2.33% (inactive)
COCC(C)NC(=O)NC(=O)c1ccc(Cl)cc1 (stereo not given),99.5%,93% (inactive),99.5% (inactive),94.6% (inactive),98.7% (inactive),10.4% (inactive),88.3%,98.7%,-6.13% (inactive),4.76% (inactive)
CCc1nnc(NC(=O)C2CCN(c3nccc(C)n3)CC2)s1,112%,93% (inactive),112% (inactive),100% (inactive),99.5% (inactive),5.65% (inactive),93.9%,99.5%,-6.22% (inactive),-2.17% (inactive)
